Here are results for two compounds from ChEMBL document CHEMBL3588770, “Novel spirohydantoin derivative as a potent multireceptor-active antipsychotic and antidepressant agent” (Bioorg Med Chem, 2015).

The target of assay [1] is D(2) dopamine receptor (Homo sapiens) (UniProt P14416). The assay is described as follows: Agonist activity at human recombinant D2 receptor expressed in HEK293 cells at 1 uM. The class given is cell-based. The method, boiled down: (§1)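 Functional assays run by a contract lab on CHO or HEK-293 cells stably expressing the human receptor. Read-out was intracellular cAMP, IP1 or Ca2+ release. A single test concentration of 1.0E-06 was used, in duplicate. Data are mean % of the control response.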
Sequence of D(2) dopamine receptor (Homo sapiens) (P14416 whole entry): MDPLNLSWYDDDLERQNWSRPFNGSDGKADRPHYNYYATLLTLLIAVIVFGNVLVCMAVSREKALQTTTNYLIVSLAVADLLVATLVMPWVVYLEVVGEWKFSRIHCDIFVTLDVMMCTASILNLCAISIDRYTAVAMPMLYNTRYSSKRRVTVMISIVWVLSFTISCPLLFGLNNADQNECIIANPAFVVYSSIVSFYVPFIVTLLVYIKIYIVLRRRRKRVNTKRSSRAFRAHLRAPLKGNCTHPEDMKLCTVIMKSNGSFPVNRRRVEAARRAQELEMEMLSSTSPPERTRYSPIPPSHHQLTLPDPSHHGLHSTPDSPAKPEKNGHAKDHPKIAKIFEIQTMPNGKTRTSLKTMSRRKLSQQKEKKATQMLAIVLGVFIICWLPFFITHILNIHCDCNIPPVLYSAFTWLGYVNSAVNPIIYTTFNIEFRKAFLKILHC

Assay [2] concerns the target D(3) dopamine receptor (Homo sapiens) (UniProt P35462). The experiment in a line: Agonist activity at human recombinant D3 receptor expressed in CHO cells assessed as intracellular cAMP release at 1 uM by HTRF method. It counts as functional, cell-based. The method, boiled down: as §1
A general note: Time-resolved FRET reads energy transfer from a long-lived donor to a nearby acceptor.

Assay [3] has the same target. The experiment in a line: Antagonist activity at human recombinant D3 receptor expressed in CHO cells assessed as inhibition of dopamine-induced intracellular cAMP release at 1 uM by HTRF method. The class given is functional, cell-based. The method, boiled down: as §1
Assay [4] deals with T1, D(4) dopamine receptor (Homo sapiens) (UniProt P21917).
T1 sequence (whole entry): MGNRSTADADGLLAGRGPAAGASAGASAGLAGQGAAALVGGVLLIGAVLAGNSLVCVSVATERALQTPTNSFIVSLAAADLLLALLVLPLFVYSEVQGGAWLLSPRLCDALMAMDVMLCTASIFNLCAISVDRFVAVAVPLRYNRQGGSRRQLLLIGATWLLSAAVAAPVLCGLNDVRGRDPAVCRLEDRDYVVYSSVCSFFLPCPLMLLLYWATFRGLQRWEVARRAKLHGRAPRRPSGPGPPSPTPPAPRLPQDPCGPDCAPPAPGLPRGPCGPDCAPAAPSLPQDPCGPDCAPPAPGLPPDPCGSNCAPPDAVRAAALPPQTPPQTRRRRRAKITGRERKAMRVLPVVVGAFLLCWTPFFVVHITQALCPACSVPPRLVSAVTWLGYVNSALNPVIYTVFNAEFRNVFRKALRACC
The assay is described as follows: Agonist activity at human recombinant D4 receptor expressed in CHO cells assessed as intracellular cAMP release at 1 uM by HTRF method. It counts as functional, cell-based. The method, boiled down: as §1

For assay [5], the target named is T2, 5-hydroxytryptamine receptor 1A (Homo sapiens) (UniProt P08908).
T2 sequence (whole entry): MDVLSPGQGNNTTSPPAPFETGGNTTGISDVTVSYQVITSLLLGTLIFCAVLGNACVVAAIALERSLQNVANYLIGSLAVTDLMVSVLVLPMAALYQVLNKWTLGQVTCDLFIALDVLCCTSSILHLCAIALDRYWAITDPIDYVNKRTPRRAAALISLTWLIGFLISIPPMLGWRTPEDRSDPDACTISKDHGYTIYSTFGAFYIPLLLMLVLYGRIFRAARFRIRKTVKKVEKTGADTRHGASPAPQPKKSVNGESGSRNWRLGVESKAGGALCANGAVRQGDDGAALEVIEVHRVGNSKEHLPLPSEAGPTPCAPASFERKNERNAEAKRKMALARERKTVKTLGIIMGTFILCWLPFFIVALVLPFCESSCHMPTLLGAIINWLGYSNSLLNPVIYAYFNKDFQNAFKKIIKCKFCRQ
The experiment in a line: Antagonist activity at human recombinant 5HT1A receptor expressed in HEK293 cells assessed as inhibition of 8-OH-DPAT-induced response at 1 uM. The class given is cell-based. The method, boiled down:
as §1

For assay [6], the target named is 5-hydroxytryptamine receptor 2A (Homo sapiens) (UniProt P28223). The experiment in a line: Agonist activity at human recombinant 5HT2A receptor expressed in HEK293 cells assessed as intracellular IP1 release at 1 uM by HTRF assay. It counts as functional, cell-based. The method, boiled down:
as §1

Assay [7] shares this target. The assay is described as follows: Antagonist activity at human recombinant 5HT2A receptor expressed in HEK293 cells assessed as inhibition of serotonin-induced intracellular IP1 release at 1 uM by HTRF assay. The class given is functional, cell-based. The method, boiled down:
as §1

For assay [8], the target named is 5-hydroxytryptamine receptor 7 (Homo sapiens) (UniProt P34969). The assay is described as follows: Agonist activity at human recombinant 5HT7 receptor expressed in CHO cells assessed as intracellular cAMP release at 1 uM by HTRF assay. It counts as functional, cell-based. The method, boiled down: as §1
Sequence of 5-hydroxytryptamine receptor 7 (Homo sapiens) (P34969 whole entry): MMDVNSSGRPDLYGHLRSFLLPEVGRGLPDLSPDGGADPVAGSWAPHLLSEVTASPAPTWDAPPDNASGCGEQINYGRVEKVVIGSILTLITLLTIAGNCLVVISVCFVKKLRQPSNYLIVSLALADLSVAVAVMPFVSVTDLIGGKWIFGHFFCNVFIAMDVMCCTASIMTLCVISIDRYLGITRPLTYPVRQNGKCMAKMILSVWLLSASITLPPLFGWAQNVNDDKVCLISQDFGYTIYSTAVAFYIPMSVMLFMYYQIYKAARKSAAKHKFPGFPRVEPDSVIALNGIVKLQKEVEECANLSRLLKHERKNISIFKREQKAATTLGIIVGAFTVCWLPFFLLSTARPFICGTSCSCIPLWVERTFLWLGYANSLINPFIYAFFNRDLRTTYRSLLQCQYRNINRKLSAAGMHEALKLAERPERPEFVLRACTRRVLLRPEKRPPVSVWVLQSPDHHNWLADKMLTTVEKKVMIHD
The target is the same in assay [9]. The experiment in a line: Antagonist activity at human recombinant 5HT7 receptor expressed in CHO cells assessed as inhibition of serotonin-induced intracellular cAMP release at 1 uM by HTRF assay. It counts as functional, cell-based. The method, boiled down: as §1
Assay [10] has as its target Adrenergic receptor alpha-1 (Homo sapiens) (UniProt P35348+P25100+P35368). The assay is described as follows: Agonist activity at human recombinant alpha1 adrenoceptor expressed in CHO cells at 1 uM. The class given is cell-based. The method, boiled down:
as §1

Assay [11] concerns the target T3, Alpha-2C adrenergic receptor (Homo sapiens) (UniProt P18825).
T3 sequence (whole entry): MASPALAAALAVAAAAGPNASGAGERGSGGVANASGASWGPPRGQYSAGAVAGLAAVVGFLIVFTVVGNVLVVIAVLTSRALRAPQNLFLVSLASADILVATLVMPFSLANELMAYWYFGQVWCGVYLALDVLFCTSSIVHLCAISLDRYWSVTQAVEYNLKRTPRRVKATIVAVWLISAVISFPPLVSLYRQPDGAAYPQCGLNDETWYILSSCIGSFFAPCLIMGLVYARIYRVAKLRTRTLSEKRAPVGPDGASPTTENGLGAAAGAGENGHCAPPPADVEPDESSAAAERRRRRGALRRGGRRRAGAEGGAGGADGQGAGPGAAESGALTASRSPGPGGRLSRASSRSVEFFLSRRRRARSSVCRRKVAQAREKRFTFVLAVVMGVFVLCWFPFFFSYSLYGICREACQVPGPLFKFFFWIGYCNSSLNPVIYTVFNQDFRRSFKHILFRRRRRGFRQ
The experiment in a line: Antagonist activity at human recombinant alpha2C adrenoceptor expressed in CHO cells assessed as inhibition of epinephrine-induced intracellular cAMP release at 1 uM by HTRF assay. It counts as functional, cell-based. The method, boiled down: as §1

The target of assay [12] is Histamine H1 receptor (Homo sapiens) (UniProt P35367). The assay is described as follows: Agonist activity at human recombinant H1 receptor expressed in HEK-293 cells assessed as intracellular Ca2+ release at 1 uM by fluorimetry. It counts as functional, cell-based. The settings on record: HEK293. The method, boiled down: as §1
Sequence of Histamine H1 receptor (Homo sapiens) (P35367 whole entry): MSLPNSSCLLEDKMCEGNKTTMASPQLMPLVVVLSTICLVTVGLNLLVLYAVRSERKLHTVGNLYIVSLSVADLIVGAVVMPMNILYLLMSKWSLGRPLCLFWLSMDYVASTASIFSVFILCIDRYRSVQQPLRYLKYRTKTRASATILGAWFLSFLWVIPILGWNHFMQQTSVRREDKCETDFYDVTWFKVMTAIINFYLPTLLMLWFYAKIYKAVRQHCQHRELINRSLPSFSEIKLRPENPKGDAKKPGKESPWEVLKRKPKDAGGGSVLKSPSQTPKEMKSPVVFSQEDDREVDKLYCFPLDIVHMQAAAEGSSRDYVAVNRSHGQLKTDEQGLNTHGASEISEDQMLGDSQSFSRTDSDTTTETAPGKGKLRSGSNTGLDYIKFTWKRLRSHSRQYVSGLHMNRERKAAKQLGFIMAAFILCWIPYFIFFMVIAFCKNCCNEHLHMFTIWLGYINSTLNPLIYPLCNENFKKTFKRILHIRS
Assay [13] concerns Mus musculus. The assay is described as follows: In vivo partial agonist activity at 5HT1A receptor in CD-1 mouse assessed as change in body temperature at 10 mg/kg, ip administered 15 mins after 5HT1A receptor antagonist WAY100635 injection measured after 30 mins (reference value: -0.1 degC). The class given is functional, organism-based. The method, boiled down:
(§2)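 Male CD-1 mice, 7-9 per dose. WAY 100635 (0.3 mg/kg) was given 15 min before the compound i.p. Rectal temperature was recorded 30 and 60 min after the compound, as the change from basal temperature.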

Assay [14] has as its system Mus musculus. The assay is described as follows: In vivo partial agonist activity at 5HT1A receptor in CD-1 mouse assessed as change in body temperature at 10 mg/kg, ip administered 15 mins after 5HT1A receptor antagonist WAY100635 injection measured after 60 mins (reference value: -0.1 degC). It counts as functional, organism-based. The method, boiled down:
as §2

Assay [15] concerns Mus musculus. The assay is described as follows: Antianxiety-like activity in Swiss albino mouse assessed as number of punished crossings at 0.312 to 5 mg/kg, ip by four-plate test. It counts as functional, organism-based. The method, boiled down:
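Four-plate test in male Swiss albino mice, 8-10 per dose, dosed i.p. in Tween 80 vehicle. After 15-s habituation, a 0.8 mA, 0.5 s foot shock was given at each plate crossing, with a 3 s shock-free interval. Punished crossings were counted over a 1-min session.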

The source made the active and inactive calls. The calls are words filed in the database; no cut-off is given here.

The inhibition is the change of the read-out against control, counted positive when it falls.

Sequence of D(3) dopamine receptor (Homo sapiens) (P35462 whole entry): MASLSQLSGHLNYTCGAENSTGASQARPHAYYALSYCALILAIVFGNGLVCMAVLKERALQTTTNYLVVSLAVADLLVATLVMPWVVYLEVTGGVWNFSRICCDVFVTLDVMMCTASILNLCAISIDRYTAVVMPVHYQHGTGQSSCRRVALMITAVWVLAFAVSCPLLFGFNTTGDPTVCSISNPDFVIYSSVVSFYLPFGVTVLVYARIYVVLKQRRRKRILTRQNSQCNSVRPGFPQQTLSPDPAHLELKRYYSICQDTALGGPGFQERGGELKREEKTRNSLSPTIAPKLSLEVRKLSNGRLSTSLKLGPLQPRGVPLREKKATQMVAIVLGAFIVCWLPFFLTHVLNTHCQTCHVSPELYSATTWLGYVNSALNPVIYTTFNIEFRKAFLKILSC
Sequence of 5-hydroxytryptamine receptor 2A (Homo sapiens) (P28223 whole entry): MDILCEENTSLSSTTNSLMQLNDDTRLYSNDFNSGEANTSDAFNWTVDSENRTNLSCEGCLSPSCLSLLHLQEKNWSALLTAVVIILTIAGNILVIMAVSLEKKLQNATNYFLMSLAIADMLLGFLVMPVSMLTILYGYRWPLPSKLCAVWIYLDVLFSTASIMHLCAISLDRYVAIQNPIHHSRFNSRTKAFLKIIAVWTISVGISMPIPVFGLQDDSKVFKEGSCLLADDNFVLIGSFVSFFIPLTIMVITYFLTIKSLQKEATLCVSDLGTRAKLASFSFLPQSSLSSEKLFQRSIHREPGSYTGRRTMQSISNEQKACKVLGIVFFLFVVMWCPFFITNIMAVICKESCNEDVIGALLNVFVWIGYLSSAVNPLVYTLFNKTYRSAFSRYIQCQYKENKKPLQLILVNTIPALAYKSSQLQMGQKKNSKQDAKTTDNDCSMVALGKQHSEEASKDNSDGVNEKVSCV

For the compound `COc1ccccc1N1CCN(CCCCN2C(=O)NC3(CCCc4ccccc43)C2=O)CC1` (configuration not stated), the Activity in [1] came out at 24%; in assay [2], 18%; in assay [4], 15%; in assay [6] it was 0%; in assay [8] it was 6%; in assay [10], 1%. For the same compound, the Activity in [12] is -2%. In addition, the inhibition in assay [3] came out at 53%; in [5], 101%; in assay [7] it was 27%; in assay [9] it was 43%; in assay [11], 79%. Besides, the deltaT is -1.1 °C in the assay on Mus musculus [13] and -1 °C in the assay on Mus musculus [14]. Also, the outcome in the assay with Mus musculus [15] was inactive.
Take `COc1ccccc1N1CCN(CCCCN2C(=O)NC3(CCc4ccccc43)C2=O)CC1` (configuration not stated): the Activity in [1] is 20%; in [2], 20%; in assay [4], 27%; in assay [6] it was 1%; in assay [8], 6%; in [10], 2%. Also, the Activity in assay [12] is -2%. Moreover, the inhibition in assay [3] was 66%; in assay [5], 102%; in assay [7], 18%; in assay [9] it was 28%; in assay [11] it was 69%.
